Measurements published in ChEMBL document CHEMBL1122553, “Tetrahydropyrrolo[1,2-a]quinoxalines and tetrahydropyrrolo[1,2-a]pyrido[3,2-a]pyrazines: vascular smooth muscle relaxants and antihypertensive agents” (1984).

What was measured:
Oryctolagus cuniculus = species on record: Oryctolagus cuniculus; assay: The vascular smooth muscle relaxant activity was expressed as percent relaxation of the developed isometric tension in potassium depolarized rabbit aortic smooth muscle; assay type: functional, Aorta
Outline: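 Transverse thoracic aorta strips from female New Zealand albino rabbits in Krebs solution (95% O2/5% CO2, 37 °C), held at 4 g isometric tension and equilibrated 90 min. Strips were primed with high-K+ (100 mM) solution plus 2.5 mM CaCl2, rinsed, then recontracted. After 20 min of sustained contraction, drug was added at 10⁻⁵ M final. Tension 20 min later was compared with pre-drug tension and given as % relaxation.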

Rattus norvegicus = assay: Antihypertensive activity expressed as maximal change in systolic blood pressure (SBP) from pretreatment levels at either 1.5 or 4 hr after dosing; assay type: functional, Artery
Outline: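 Male spontaneously hypertensive rats (Okamoto-Aoki, ~300-400 g), fasted at least 16 h, given a single oral 50 mg/kg dose by stomach tube; groups of four, with vehicle-only controls. Systolic pressure taken indirectly by tail plethysmography after 10 min warming at 38 °C, before dosing and at 1.5 and 4 h after. Reported as X ± SE.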

Structure (SMILES)	Vascular relaxation (Oryctolagus cuniculus) [%]	Max SBP (Rattus norvegicus) [mmHg]
c1ccc2c(c1)NCC1CCCN21 (centres undefined)	0	-17
O=C1Nc2ccccc2N2CCCC12 (centres undefined)	0	-26
O=C1C2CCCN2c2ncccc2N1Cc1ccncc1 (centres undefined)	0	-38
COc1cccc(OC)c1C(=O)N1CC2CCCN2c2ccccc21 (centres undefined)	6	-13
O=C1C2CCCN2c2ccccc2N1Cc1ccncc1 (centres undefined)	–	-2
CN(C)CCN1C(=O)C2CCCN2c2ncccc21 (centres undefined)	0	-22
COc1cccc(OC)c1CN1C(=O)C2CCCN2c2ccccc21 (centres undefined)	30	-19
COc1cccc(OC)c1CN1C(=O)C2CCCN2c2ncccc21 (centres undefined)	5	-18
O=C1C2CCCN2c2ccccc2N1Cc1ccccc1 (centres undefined)	–	-4
O=C1C2CCCN2c2ncccc2N1Cc1ccccc1 (centres undefined)	0	-39
COC(=O)C1=C(C)NC(C)=C(C(=O)OC)C1c1ccccc1[N+](=O)[O-] [NIFEDIPINE]	75	-68
COc1cccc(OC)c1CN1CC2CCCN2c2ccccc21 (centres undefined)	13	-5
COc1cccc(OC)c1CN1CC2CCCN2c2ncccc21 (centres undefined)	54	-6
